Results on 16 compounds are retold here after article PMC3100183 (Biochemistry, 2011).

Where two headings read alike, the source gives them in different places.

Test [1] deals with bovine coronary arteries. As to conditions: for EC50: read-out: EC50, relaxation of bovine coronary artery rings, rings pre-constricted with U46619 (20 nM). The essentials: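 Left anterior descending bovine coronary artery rings, preconstricted with U46619 (20 nM). Relaxation expressed as %, with basal tension taken as 100% relaxation. Mean ± SEM, n=6–7.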
Test [2] concerns 47 KDa protein in U937 cell membranes. It is filed as binding. The conditions noted are these: for Ki: read-out: Ki (95% Confidence Intervals), inhibition of 20-125I-14,15-EE8ZE-APSA photolabeling, U937 membranes, one-site competitive binding model.
For test [3], the system named is EET binding site/receptor on U937 cell membranes. The conditions noted are these: cited from earlier work.
Test [4] concerns bovine coronary arteries. The conditions noted are these: cited from earlier work.
In test [5] the test system is 79 orphan GPCRs overexpressed in HEK293T cells. The experiment in a line: Photolabeling of GPCRs overexpressed in HEK293T cells. The class given is binding. The conditions noted are these: 1 nM photoprobe; 79 GPCRs of Table 2. The essentials: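 HEK293T transiently transfected in 96-well format with N-terminal FLAG-tagged GPCRs (pMEX vector); expression confirmed by anti-FLAG flow cytometry. Lysed 30 min on ice (Tris pH 7.4, NaCl, NP-40, deoxycholate, protease inhibitors), sonicated. Lysates with 1 nM 125I photoprobe at 4°C, UV 15 min, SDS-PAGE, autoradiography. Vector-transfected HEK293T as blank; lysate from an equal number of U937 cells as positive control.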

Where [6] appears, read: U937 cell (mixed) membranes, 1 nM photoprobe.

On to `CCCCCC1OC1CC=CCC=CCC=CCCCC(=O)O` (stereo not drawn) [14,15-EET, 14,15-epoxyeicosatrienoic acid], for which the EC50 – broadly, the concentration at which the effect is half-maximal – in test [1] is about 2000 nM. The “Inhibition of photolabeling of the 47 KDa protein, in words” value (from here on “Inhibition of photolabeling … in words”) in test [2] (setting [6]) and in test [2] (U937 plasma membranes) was “inhibited” each time. Besides, in test [2], the inhibition constant Ki (as a rule, the dissociation constant of the complex between target and ligand, obtained from inhibition or displacement) was determined as 8.28 nM.

As to `CCCCC[C@H](O)/C=C/[C@@H]1[C@@H](C/C=C\CCCC(=O)O)[C@H]2CO[C@@H]1C2` [U46619, 9-11-dideoxy-11α,9a-epoxymethano-prostaglandin F2α], the “Inhibition of photolabeling … in words” value in test [2] (setting [6]) was “not inhibited”.

With `CCCCCC=CCC=CCC(O)C(O)CC=CCCCC(=O)O` (stereo not drawn) [8,9-DHET, 8,9-dihydroxyeicosatrienoic acid], in test [2] (setting [6]), the “Inhibition of photolabeling … in words” value is reported as “not inhibited”. Moreover, the “Effect on 20-125I-14,15-EE5ZE binding, in words” value in test [3] is “not to displace”.

Turning to `C=CCN1CC[C@]23c4c5ccc(O)c4O[C@H]2C(=O)CC[C@@]3(O)[C@H]1C5` [naloxone], the “Inhibition of photolabeling … in words” value in test [2] (setting [6]) is listed as “not inhibited”.

As to `CCCCC/C=C\C/C=C\CC1OC1C/C=C\CCCC(=O)O` (stereo not drawn) [8,9-EET], the inhibition constant Ki in test [2] is 444 nM.

For `[N-]=[N+]=Nc1cccc(S(=O)(=O)NC(=O)CCCCCC/C=C\CCCCC2OC2CCCCCI)c1` (stereo not drawn) [20-I-14,15-EE8ZE-APSA, 20-iodo-14,15-epoxyeicosa-8Z-enoyl-3-azidophenylsulfonamide], in test [1] (compared with 14,15-EET), the “ED50 for relaxation of preconstricted bovine coronary arteries, in words” value is “comparable to 14,15-EET”. Also, the EC50 in test [1] is about 2000 nM.

As for `CCCC(C(=O)OCCN(CC)CC)(c1ccccc1)c1ccccc1` [proadifen], the “Effect on 20-125I-14,15-EE5ZE binding, in words” value in test [3] is listed as “did not alter”. The “Effect on 14,15-EET-induced relaxations of bovine coronary arteries, in words” value (shortened to “Effect on 14,15-EET-induced relaxations”) in test [4] was “did not alter”.

In the case of `C#CCOc1ccccc1CCCCCC(=O)NS(C)(=O)=O` [MS-PPOH], the “Inhibition of photolabeling … in words” value in test [2] (setting [6]) is reported as “partially inhibited”. For the same compound, the inhibition constant (Ki) in test [3] (read-out: Ki, inhibition of 20-125I-14,15-EE5ZE binding) was 1560 nM. For the same compound, in test [4], the “Effect on 14,15-EET-induced relaxations” value is “blocked”.

On to `Nc1ccc(S(=O)(=O)Nc2ccnn2-c2ccccc2)cc1` [sulfaphenazole], for which the “Effect on 20-125I-14,15-EE5ZE binding, in words” value in test [3] is “did not alter”.

`Clc1ccc(COC(Cn2ccnc2)c2ccc(Cl)cc2Cl)c(Cl)c1` (stereo not drawn) [miconazole]: the “Inhibition of photolabeling … in words” value in test [2] (setting [6]) was “inhibited”; in test [2] (U937 cell (mixed) membranes, 1 nM photoprobe, listed as Miconazole), “completely blocked”. Moreover, in test [4], the “Effect on 14,15-EET-induced relaxations” value is given as “blocked”.

Regarding `CCCCC/C=C\C/C=C\C/C=C\C=C\C(=O)CCCC(=O)O` [5-oxo-eicosatetraenoic acid], the “Inhibition of photolabeling … in words” value in test [2] (setting [6]) is recorded as “not inhibited”.

In the case of `CCCCC/C=C\C[C@H]1O[C@H]1C/C=C\C/C=C\CCCC(=O)O` [11,12-EET], the “Inhibition of photolabeling … in words” value in test [2] (setting [6]) is “inhibited”. The Ki in test [2] came to 11.2 nM.

On to `CCCCCC1SC1C/C=C\C/C=C\C/C=C\CCCC(=O)O` (stereo not drawn) [14,15-Thiirane], for which the “Inhibition of photolabeling … in words” value in test [2] (setting [6]) is recorded as “did not alter”; in test [2] (U937 cell (mixed) membranes, 1 nM photoprobe, listed as thiirane analog of 14,15-EET), “not inhibited”. The inhibition constant (Ki) in test [2] was over 10000 nM.

Consider `CCCCCC1OC1CCCCCCC/C=C\CCCC(=O)O` (stereo not drawn) [14,15-EE5ZE, 14,15-cis-epoxy-eicosa-5(Z)-enoic acid], for which the Ki in test [2] was determined as 1100 nM.

With `CC(=O)N1CCN(c2ccc(OCC3COC(Cn4ccnc4)(c4ccc(Cl)cc4Cl)O3)cc2)CC1` (stereo not drawn) [ketoconazole], the “Inhibition of photolabeling … in words” value in test [2] (setting [6]) is “partially inhibited”. Besides, the “Inhibition of 20-125I-14,15-EE5ZE binding” value in test [3] (50 μM) is listed as 50%.

Consider `[N-]=[N+]=Nc1cccc(S(=O)(=O)NC(=O)CCCCCC/C=C\CCCCC2OC2CCCCC[125I])c1` (stereo not drawn) [20-^125I-14,15-EE8ZE-APSA], for which, in test [5], the “Photolabeling of lysates of GPCR expressing HEK293T cells, in words” value is “No radiolabeled bands”.
